1 molecule from ChEMBL document CHEMBL1944523, “Benzimidazolones: a new class of selective peroxisome proliferator-activated receptor γ (PPARγ) modulators” (J Med Chem, 2011) can be followed below.

One data set deals with T1, Cytochrome P450 2C8 (Homo sapiens, UniProt P10632).
T1 sequence (P10632 whole entry): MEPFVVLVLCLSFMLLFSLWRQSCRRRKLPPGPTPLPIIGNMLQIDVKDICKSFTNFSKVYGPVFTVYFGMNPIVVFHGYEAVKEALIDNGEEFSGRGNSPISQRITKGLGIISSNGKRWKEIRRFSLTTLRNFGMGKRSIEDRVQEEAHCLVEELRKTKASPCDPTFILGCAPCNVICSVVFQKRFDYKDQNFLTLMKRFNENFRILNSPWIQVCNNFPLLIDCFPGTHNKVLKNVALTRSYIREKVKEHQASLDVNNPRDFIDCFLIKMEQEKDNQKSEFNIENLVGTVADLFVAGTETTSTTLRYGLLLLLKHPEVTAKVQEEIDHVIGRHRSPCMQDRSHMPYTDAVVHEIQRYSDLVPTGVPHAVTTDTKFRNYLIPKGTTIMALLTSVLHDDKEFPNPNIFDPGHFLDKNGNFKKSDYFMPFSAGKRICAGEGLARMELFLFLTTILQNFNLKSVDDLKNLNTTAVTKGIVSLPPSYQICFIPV
Description: Inhibition of CYP2C8. The class given is ADME.

For data set [1], the system named is Rattus norvegicus. The data set is described as follows: Antidiabetic activity in obese insulin resistant Zucker fa/fa rat assessed as decrease in triglyceride level in plasma at 0.1 to 100 mg/kg qd for 7 days. Format: functional, organism-based. The method in brief:
(§1)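 Obese insulin-resistant Zucker fa/fa rats (n = 8) dosed daily for 7 days with vehicle or compound. Tail-nick blood taken 1 day before dosing and 1 day after the seventh dose; plasma insulin by rat insulin RIA, free fatty acids and triglyceride by enzymatic kits per manufacturer instructions.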

Data set [2] deals with Rattus norvegicus. Description: Plasma clearance in rat at 0.5 mg/kg, iv and 2 mg/kg, po by LC-MS/MS analysis. Format: ADME, organism-based. The settings on record: in vivo. The method in brief: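 Rat pharmacokinetics: 2 mpk oral in 5% methylcellulose, 0.5 mpk iv in ethanol/PEG400/water (1/4/5). Blood sampled at set intervals; plasma acidified with 0.5 M formate buffer pH 3.0, acetonitrile-precipitated, quantified by LC−MS−MS against spiked control-plasma calibration curves.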

A short description of data set [3]: Drug uptake in db/db C57BLKS/J-m +/+ Leprdb mouse at 10 mg/kg, po qd for 10 days measured in day 11 by LC-MS/MS analysis. Format: ADME, organism-based. The following applies: in vivo. Set-up: dose 10 mg/kg, route oral. In a few lines: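 Male db/db (C57BLKS/J-m +/+Leprdb) mice aged 12−13 weeks, seven per group, gavaged once daily with compound in 0.25% methylcellulose vehicle. Total compound exposure measured at study end: plasma acidified with 0.5 M formate buffer pH 3.0, protein precipitated with acetonitrile, quantified by LC−MS−MS against calibration curves in control plasma.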

Data set [4] deals with Rattus norvegicus. The data set is described as follows: Toxicity in obese insulin resistant Zucker fa/fa rat assessed as increase in plasma volume at >= 10 mg/kg. The settings on record: in vivo, 100 mg/kg.
Data set [5] deals with Mus musculus. The data set is described as follows: Antidiabetic activity in db/db C57BLKS/J-m +/+ Leprdb mouse assessed as reduction of glucose level at 3 mg/kg, po qd for 10 days measured on 11 relative to control. Format: functional. Set-up: scale not given: the % may be the effect or the level left. The method in brief: (§2)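 Male db/db (C57BLKS/J-m +/+Leprdb) mice, 12−13 weeks old, seven per group, chow and water freely available; once-daily oral gavage in 0.25% methylcellulose vehicle for 11 days. Tail blood drawn just before next dose on days 0, 4, 7 and 11 for plasma glucose. Value is percent correction versus vehicle control; mean of n = 7; rosiglitazone 10 mpk positive control.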

Data set [6] in a line: Inhibition of serine/threonine-protein kinase.
Data set [7] has as its target T2, Nuclear receptor subfamily 1 group I member 2 (Homo sapiens, UniProt O75469).
T2 sequence (O75469 whole entry): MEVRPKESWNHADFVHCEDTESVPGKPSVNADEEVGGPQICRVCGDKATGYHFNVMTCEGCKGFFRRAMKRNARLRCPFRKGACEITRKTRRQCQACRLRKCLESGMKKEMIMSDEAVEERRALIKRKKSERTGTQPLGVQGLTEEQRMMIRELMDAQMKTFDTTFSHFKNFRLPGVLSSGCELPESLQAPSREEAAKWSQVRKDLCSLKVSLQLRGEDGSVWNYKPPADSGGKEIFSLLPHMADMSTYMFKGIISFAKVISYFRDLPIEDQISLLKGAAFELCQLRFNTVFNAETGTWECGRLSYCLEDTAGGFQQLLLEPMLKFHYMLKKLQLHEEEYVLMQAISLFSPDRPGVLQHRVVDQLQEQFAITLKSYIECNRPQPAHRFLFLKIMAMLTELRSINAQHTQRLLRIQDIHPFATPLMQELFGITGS
The data set is described as follows: Induction of PXR up to 10 uM.

The target of a further data set is Cytochrome P450 3A4 (Homo sapiens, UniProt P08684). Description: Inhibition of CYP3A4. Format: ADME.
Data set [8] deals with Mus musculus. Description: Antidiabetic activity in db/db C57BLKS/J-m +/+ Leprdb mouse assessed as reduction of glucose level at 20 mg/kg, po qd for 10 days measured on 11 relative to control. Format: functional. Set-up: scale not given: the % may be the effect or the level left. The method in brief: as §2
For data set [9], the system named is Rattus norvegicus. The data set is described as follows: Antidiabetic activity in obese insulin resistant Zucker fa/fa rat assessed as decrease in insulin level in plasma administered qd for 7 days.
Data set [10] has as its system Rattus norvegicus. Description: Antidiabetic activity in obese insulin resistant Zucker fa/fa rat assessed as decrease in free fatty acids level in plasma at 0.1 to 100 mg/kg qd for 7 days. The class given is functional, organism-based. The method in brief: as §1
A further data set has as its target Cytochrome P450 2C9 (Homo sapiens, UniProt P11712). The data set is described as follows: Inhibition of CYP2C9. The class given is ADME.
A short description of data set [11]: Inhibition of Ikr channel up to 10 uM.
In data set [12] the target is T3, Peroxisome proliferator-activated receptor delta (Homo sapiens, UniProt Q03181).
T3 sequence (Q03181 whole entry): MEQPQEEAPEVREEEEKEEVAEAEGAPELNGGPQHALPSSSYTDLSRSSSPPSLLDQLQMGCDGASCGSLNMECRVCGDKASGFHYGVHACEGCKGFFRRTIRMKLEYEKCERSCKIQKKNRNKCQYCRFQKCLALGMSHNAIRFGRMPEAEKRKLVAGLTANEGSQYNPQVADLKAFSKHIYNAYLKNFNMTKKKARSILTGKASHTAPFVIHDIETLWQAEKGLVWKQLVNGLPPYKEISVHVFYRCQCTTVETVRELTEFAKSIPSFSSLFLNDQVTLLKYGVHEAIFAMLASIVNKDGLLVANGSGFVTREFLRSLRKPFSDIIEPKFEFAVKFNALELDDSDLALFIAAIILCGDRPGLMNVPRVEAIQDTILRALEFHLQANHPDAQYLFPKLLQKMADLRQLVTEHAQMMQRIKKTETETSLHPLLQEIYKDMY
Description: Binding affinity to PPARdelta by scintillation proximity assay. In a few lines: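 Scintillation proximity binding assay on PPAR receptors giving IC50; mean of three determinations.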
Background: SPA uses beads or plates that emit light when radiolabelled molecules are held near them.

A word on the IC50: it is the point on the concentration scale where inhibition reaches its midpoint. The term AUC denotes concentration integrated over time.

Activity calls are given as the source filed them. The calls are words filed in the database; no cut-off is given here.

Chain of Cytochrome P450 3A4 (P08684 whole entry): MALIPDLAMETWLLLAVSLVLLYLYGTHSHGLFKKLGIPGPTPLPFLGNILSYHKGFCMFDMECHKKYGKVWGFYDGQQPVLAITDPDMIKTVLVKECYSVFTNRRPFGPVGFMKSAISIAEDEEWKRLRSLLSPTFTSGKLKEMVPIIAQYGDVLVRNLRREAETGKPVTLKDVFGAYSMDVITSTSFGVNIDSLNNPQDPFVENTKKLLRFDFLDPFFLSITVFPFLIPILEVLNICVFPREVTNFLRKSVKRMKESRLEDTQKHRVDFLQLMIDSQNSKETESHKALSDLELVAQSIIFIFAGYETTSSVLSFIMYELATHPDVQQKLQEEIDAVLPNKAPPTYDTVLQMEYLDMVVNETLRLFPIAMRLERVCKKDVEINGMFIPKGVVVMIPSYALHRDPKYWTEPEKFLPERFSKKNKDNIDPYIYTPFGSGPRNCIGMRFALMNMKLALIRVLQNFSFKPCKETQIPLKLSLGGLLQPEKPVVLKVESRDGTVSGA
Chain of Cytochrome P450 2C9 (P11712 whole entry): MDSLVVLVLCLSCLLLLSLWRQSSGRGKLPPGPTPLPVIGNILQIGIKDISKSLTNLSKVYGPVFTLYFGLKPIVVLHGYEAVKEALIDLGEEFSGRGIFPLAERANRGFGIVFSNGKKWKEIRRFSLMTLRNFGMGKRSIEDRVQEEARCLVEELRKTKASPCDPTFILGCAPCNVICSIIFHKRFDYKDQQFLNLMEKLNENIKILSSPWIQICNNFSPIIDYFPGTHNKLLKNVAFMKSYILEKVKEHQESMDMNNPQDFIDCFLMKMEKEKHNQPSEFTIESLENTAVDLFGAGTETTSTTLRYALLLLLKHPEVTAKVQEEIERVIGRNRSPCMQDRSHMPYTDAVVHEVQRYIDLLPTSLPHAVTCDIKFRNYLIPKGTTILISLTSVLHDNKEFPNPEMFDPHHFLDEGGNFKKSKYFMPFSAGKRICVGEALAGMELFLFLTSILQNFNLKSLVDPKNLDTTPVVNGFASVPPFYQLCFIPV

In the case of `COc1ccc2c(-n3c(=O)n(Cc4cccc([C@@]5(C)OC(=O)NC5=O)c4)c4ccccc43)noc2c1`, the IC50 against Cytochrome P450 2C8 was 10 µM; at Cytochrome P450 3A4, 22 µM; against Cytochrome P450 2C9 it was 2 µM; in data set [12], over 50 µM. In addition, the result with Rattus norvegicus [1] and in the data set with Rattus norvegicus [10] was Active. Moreover, the clearance in the data set with Rattus norvegicus [2] amounted to 5.5 mL/min/kg. The molecule also registered an AUC at 240 h in data set [3] of 159 µM·h. The Activity result with Rattus norvegicus [4] is recorded as “Toxic”; in the data set with Mus musculus [5], 49%; in [7], “Not Active”; in the data set on Mus musculus [8], 77%. The molecule also gave an INH in data set [6] of 0.951 µM. For the same molecule, the ED50 in the data set on Rattus norvegicus [9] was determined as 281 µM·h. The inhibition entry in [11] was “inactive”.
